Yeast life ext: compounds extending yeast replicative lifespan, primary screen, S. cerevisiae, OD615; S. cerevisiae growth with nicotinamide; deaD strain in restrictive glucose medium; inhibition of the nicotinamide effect, % at 10 µM; hit rate 0.68% among 130,000; AID 775, 2007;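 active = inhibition above a set limit, placed 3 SD over the median of all compounds, cut at about 26% in these data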
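Buffer or medium: CSMM-D glucose medium, restrictive; test system: modified budding yeast, DeaD strain; compound: single dose 10 µM compound, 0.25% DMSO; schedule: culture preincubation 4 h, compound exposure 48 h, both 30 °C; detection: optical density (absorbance) at 615 nm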
Measles CPE: compounds protecting cells from measles virus cytopathic effect, primary screen, measles RdRp inhibitor project, single point, MLSMR library, absorbance. protection (pct of control), % at 4 µM. hit rate 1.5% among 140,000. Measles virus-infected cells, CPE protection. AID 841, 2007; in the data active = protection mostly above about 24%, no sharp cut-off; inactive = mostly below about 26%
BB579 growth dn: growth inhibitors of yeast BB579 in restrictive medium, primary screen, yeast lifespan-shortening project, S. cerevisiae; OD615, 48 h; inhibition, % at 10 µM; hit rate 0.51% among 140,000; AID 804, 2007;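 active = inhibition above a set limit, 3 SD over the mean compound inhibition, cut at about 44% in these data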
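Detection: OD615 turbidity measurement; Material: Saccharomyces cerevisiae DeaD strain BB579, replicative lifespan model yeast; Timing: 48 h exposure, 30 °C; Doses: single 10 µM dose; Medium: CSMM-D restrictive synthetic medium containing dextrose (glucose); Controls: amphotericin B at 10 µg/mL as positive control.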
WT yeast gro inh: growth inhibition of WT strain, primary screen, mitochondrial fusion inhibitor project, WT and mutant strains, chemical genetic; mitochondrial fusion phenotypic screen; inhibition, % at 10 µM; hit rate 2.1% among 190,000; AID 1362, 2008; in the data active = inhibition above about 58%; tested in S. cerevisiae
hDAT+cocaine: changed hDAT dopamine uptake under cocaine IC80, either direction, primary screen, cocaine antagonist project, cell-based, LLC-PK1 hDAT, [14C]-dopamine uptake, MLSMR | Sodium-dependent dopamine transporter (Homo sapiens), Q01959 | LLC-PK1 hDAT cells, [14C]-dopamine uptake with cocaine IC80; actives deviate in either direction | B-score at 10 µM | hit rate 1.3% among 110,000 | AID 449768, 2010;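 active = Z score or B-score, a plate-position-corrected score, falls beyond the plate's 99.7% confidence bounds, in either direction; inactive = both scores lie inside the 99.7% bounds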
Target sequence (Q01959 whole entry, looked up): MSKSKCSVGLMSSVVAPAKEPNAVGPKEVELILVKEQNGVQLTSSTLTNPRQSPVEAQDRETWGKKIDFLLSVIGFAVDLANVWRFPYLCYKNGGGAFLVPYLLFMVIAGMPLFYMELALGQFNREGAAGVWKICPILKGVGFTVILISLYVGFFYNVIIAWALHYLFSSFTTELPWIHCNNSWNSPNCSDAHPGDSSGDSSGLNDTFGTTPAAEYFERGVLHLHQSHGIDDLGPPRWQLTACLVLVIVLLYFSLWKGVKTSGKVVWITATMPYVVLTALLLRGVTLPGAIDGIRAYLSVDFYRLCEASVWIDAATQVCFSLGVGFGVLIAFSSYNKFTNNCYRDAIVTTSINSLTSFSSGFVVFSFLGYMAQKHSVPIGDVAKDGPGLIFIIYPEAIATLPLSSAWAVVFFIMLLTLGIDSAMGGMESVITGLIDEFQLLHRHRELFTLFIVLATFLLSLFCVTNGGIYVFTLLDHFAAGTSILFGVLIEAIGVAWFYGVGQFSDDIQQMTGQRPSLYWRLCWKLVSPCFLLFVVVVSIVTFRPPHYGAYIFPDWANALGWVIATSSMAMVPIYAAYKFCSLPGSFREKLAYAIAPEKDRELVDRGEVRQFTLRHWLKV
RAM inhibit: inhibitors of the yeast RAM network, primary screen, dse1pr::URA3 reporter, 5-FOA selection; hit rate 1.8% among 190,000; S. cerevisiae dse1pr::URA3 reporter, 5-FOA growth OD615, 2 d; analog-sensitive cbk1-as2 kinase mutant strain; inhibition, % at 50 µM;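 active = inhibition above a set limit, 3 SD over mean compound inhibition, cut at about 8.4% in these data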;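 note: inhibition rescues growth on 5-FOA so higher OD means more RAM inhibition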
A number is an active result; . = inactive; / = not tested or not shown. Hits are enriched below; roughly 6.1% of the tested compounds scored in any of these assays.

SMILES	Yeast life ext	Measles CPE	BB579 growth dn	WT yeast gro inh	hDAT+cocaine	RAM inhibit
Cn1nc(OC(=O)Nc2ccc(F)cc2)cc1C(F)(F)F	.	.	.	.	.	.
CCOc1ccc(-c2nnc(NC(=O)c3ccc(OCC(C)C)c(OC)c3)o2)cc1	.	41	.	64	.	.
Cc1ccc(CCc2nnc(SCC(=O)Nc3cc(Cl)ccc3Cl)n2-c2ccccc2)o1	.	.	.	61	/	9.7
COC(=O)CN(C(=O)CSc1nnc(-c2cccc(OC)c2)o1)c1ccc(OC)cc1	.	.	.	.	.	11
Cc1ccc(S(=O)(=O)N2CCN(C(=O)COc3ccc(-c4nnco4)cc3)CC2)cc1	.	.	.	.	.	.
COc1ccc(/C=C/C(=O)c2c(O)cc(C)oc2=O)c(OC)c1	.	.	.	.	.	.
COc1cc(C(c2sc3nc(C)nn3c2O)N2CCOCC2)cc(OC)c1OC (stereo unspecified)	.	.	.	.	.	.
Cc1ccc(-c2nsc3c(N4CCC(C(N)=O)CC4)ncnc23)cc1	.	.	.	.	/	.
COC(=O)c1sccc1NC(=O)CSCCc1ccncc1	/	/	/	.	/	.
CC1CCN(c2nc(CN3CCCCC3)nc3scc(-c4ccccc4)c23)CC1	.	.	.	68	/	.
CCc1ccc(N/C(SCc2ccccc2C)=C(/C#N)C(=O)NCc2ccco2)cc1	.	.	.	.	.	11.0
Cc1ccc(Cn2ncc3c(N4CCN(c5ccccc5C)CC4)ncnc32)cc1	.	.	.	64.9	.	10.2
COc1ccc(C2C(C(=O)O)CC(=O)N2C2CCCCC2)cc1 (stereo unspecified)	.	47.6	.	.	.	.
CCOC(=O)C(=CNc1cccc(C)c1C)C(=O)OCC	.	.	.	.	6.1	.
CC1CCc2cc(F)ccc2N1C(=O)c1ccc2c(c1)OCO2 (stereo unspecified)	.	.	.	.	.	.
Nc1cccc2c1C(=O)N(C(=O)c1cccc(S(=O)(=O)N3CCCCCC3)c1)C2=O	.	.	.	.	.	.
S=C(N/N=C1\CCc2ccccc21)NC1CCCCC1	/	/	/	70	/	.
CC1=CC(C)(C)N(S(=O)(=O)c2ccc(C)cc2)c2ccccc21	.	.	.	.	.	8.7
Cc1cc(C)c2c(N=NN3CCOCC3)[nH]nc2n1	.	.	66	.	/	.
Cc1cccc(NC(=O)C(CC(C)C)NC(=O)C2CCC(C)CC2)n1 (stereo unspecified)	/	/	/	.	/	.
CN1CCc2c(sc3ncn4nc(-c5ccccc5O)nc4c23)C1	.	.	.	.	/	.
O=C1NCCCC2c3cc(O)c4ccccc4c3OC12N1CCCCC1 (stereo unspecified)	.	.	.	.	-3.4	.
CC(C)(C)c1cc(C(=O)N/N=C/c2ccc(O)cc2)n(-c2ccccc2)n1	.	.	.	.	/	.
Cc1ccc(NC2=C(NC(=O)c3ccccc3)C(=O)c3ccccc3C2=O)cc1Cl	.	.	.	67.9	/	.
Cc1c(Cl)cccc1NC(=S)N1CCC(N(C)CC2CCCO2)CC1 (stereo unspecified)	/	/	/	.	/	.
SMILES	Yeast life ext	Measles CPE	BB579 growth dn	WT yeast gro inh	hDAT+cocaine	RAM inhibit
CC(=O)N(CCCN1CCOCC1)Cc1ccncc1	.	56.6	.	.	.	.
CCOc1cc(/C=C2/SC(=S)N(CC3CCCO3)C2=O)ccc1O (stereo unspecified)	/	/	/	.	/	.
CCCCCn1c(=O)[nH]c2cc(C(=O)NCCCN(CC)CC)ccc2c1=O	.	.	.	.	-3.7	.
COc1ccc(CC(=O)OCC(=O)N2N=C(c3ccccc3)CC2c2ccc(OC)cc2)cc1 (stereo unspecified)	.	.	.	.	/	8.9
Cc1ccc(NC(=O)COC(=O)C2CCC(=O)N2)c([N+](=O)[O-])c1 (stereo unspecified)	/	/	/	.	/	.
Cc1nc(N2CCCCC2)c2c(-c3cccs3)csc2n1	/	/	/	69	/	.
Cc1ccc(Cl)cc1N1CCN(C(=O)CN(C2CCCCC2)S(C)(=O)=O)CC1	/	.	.	.	.	.
O=C(NCc1ccccn1)C(C(=O)c1ccc(F)cc1)n1ccccc1=O (stereo unspecified)	.	.	.	.	.	.
Cc1cccc(N2C(=S)N=C(Nc3c(C)cccc3C)C23CCOC(C)(C)C3)c1 (stereo unspecified)	.	.	.	.	.	.
CCC(C)(C)NC(=O)c1ccc(Sc2nncn2C)c([N+](=O)[O-])c1	.	.	.	.	/	.
Cc1nn(Cc2cccc(C(=O)N3N=C(C(F)F)CC3(O)C(F)F)c2)c(C)c1[N+](=O)[O-] (stereo unspecified)	.	42.3	.	.	.	.
CCc1ccc(C(=O)COC(=O)c2ccc(-c3nnc(-c4ccccc4)o3)cc2)cc1	.	.	.	/	.	.
Cc1cnc(NC(=O)Cc2cccs2)s1	/	/	/	.	/	.
Cc1cccc(NC(=O)C2CC(=O)N/C(=N/N=C/c3ccco3)S2)c1 (stereo unspecified)	.	30	.	.	/	.
N#Cc1cc2c(nc1SCC1COc3ccccc3O1)CCC2 (stereo unspecified)	.	.	.	.	.	.
O=C1NCC2=C1C(c1ccc(Br)cc1)Nc1ccccc1N2 (stereo unspecified)	91.9	.	.	.	.	.
CCC(=O)NC(c1cccs1)c1ccc2cccnc2c1O (stereo unspecified)	/	/	/	.	/	.
COc1ccccc1-c1cc(C(=O)NCc2ccccc2)no1	.	.	.	.	.	.
COc1ccc(-c2[nH]c(-c3ccc4c(c3)OCO4)nc2-c2ccccc2)cc1	.	.	.	71	.	.
CCCn1nc([N+](=O)[O-])c(C(C#N)c2nc3ccccc3s2)c(Cl)c1=O (stereo unspecified)	.	.	.	78	.	.
O=S(=O)(c1cc(Cl)ccc1Cl)N1CCN(Cc2ccc3c(c2)OCO3)CC1	.	.	.	.	.	.
Cc1noc(C)c1S(=O)(=O)NCC(=O)O	.	.	.	.	2.27	.
Cc1cccc(/C(N)=N/OC(=O)Cc2ccccc2)c1	/	/	/	.	/	.
O=S(=O)(c1ccc(Oc2ccc(-c3nnco3)cc2)nc1)N1CCC(Cc2ccccc2)CC1	.	43	.	.	.	.
O=c1c2ccccc2nc2n1CCN2Cc1ccc(Cl)cc1	.	.	.	.	.	.
COc1ccc(C=O)cc1CSc1nnc(COc2cccc3cccnc23)o1	/	.	.	66.6	.	.
Cc1cc(C(=O)O)c(C)n1-c1ccccc1	.	40	.	.	.	.

Source: PubChem BioAssay (several laboratories)
